Results on three compounds are retold here after article PMC6679956 (Journal of medicinal chemistry, 2019).

Data set [1] is described as follows: Peptide helicity by CD spectroscopy. The class given is physicochemical. A digest of the protocol: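 Test peptides at 100 μM in 5 mM sodium phosphate, pH 7.4, equilibrated at 10, 15, 20, 25 and 30 °C. Spectra recorded from 180 to 260 nm: 0.1 nm step, 50 nm/s, five accumulations, 1 s response, 5 nm bandwidth, 0.1 cm path. α-Helical content calculated from previously reported equations. Triplicate analyses per peptide.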

Another data set has as its target m^7GDP-bound eIF4E (Homo sapiens, UniProt P06730). Briefly: SPR binding kinetics of peptides to immobilized eIF4E. A general note: SPR reads the build-up and loss of mass on a sensor chip optically.
Where [2] appears, read: SPR, 25 °C, 1.0 M versus 225 mM salt.

m^7GDP-bound eIF4E, sequence (P06730 whole entry): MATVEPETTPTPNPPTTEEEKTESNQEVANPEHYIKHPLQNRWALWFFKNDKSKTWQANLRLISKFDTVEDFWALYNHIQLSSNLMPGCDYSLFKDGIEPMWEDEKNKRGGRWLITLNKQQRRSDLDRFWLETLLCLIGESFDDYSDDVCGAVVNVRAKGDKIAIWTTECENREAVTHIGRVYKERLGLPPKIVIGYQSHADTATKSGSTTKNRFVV

For `CC[C@H](C)[C@H](NC(=O)[C@H](CCCNC(=N)N)NC(=O)[C@@H](NC(=O)CNC(C)=O)[C@@H](C)O)C(=O)N[C@H](C(=O)N[C@@H](Cc1ccc(O)cc1)C(=O)N[C@@H](CC(=O)O)C(=O)N[C@@H](CCCNC(=N)N)C(=O)N[C@@H](CCCCN)C(=O)N[C@@H](Cc1ccccc1)C(=O)N[C@@H](CC(C)C)C(=O)N[C@@H](CCSC)C(=O)N[C@@H](CCC(=O)O)C(=O)N[C@@H](CS)C(=O)N[C@@H](CCCNC(=N)N)C(=O)N[C@@H](CC(N)=O)C(N)=O)[C@@H](C)CC` [4E-BP1], the “helicity over the temperatures tested” value in data set [1] (100 μM, 10 to 30 °C) was 15–19%. Moreover, in data set [1] (5 mM sodium phosphate buffer pH 7.4, 25 °C, 100 μM peptide, with 2,2,2-trifluoroethanol), the “helicity in the presence of TFE” value came to 37%.
As to `CC(=O)N[C@@H](CCCCN)C(=O)N[C@@H](CCCCN)C(=O)N[C@@H](CCCNC(=N)N)C(=O)N[C@@H](Cc1ccc(O)cc1)C(=O)N[C@@H](CC(=O)O)C(=O)N[C@@H](CCCNC(=N)N)C(=O)N[C@@H](CCC(=O)O)C(=O)N[C@@H](Cc1ccccc1)C(=O)N[C@@H](CC(C)C)C(=O)N[C@@H](CC(C)C)C(=O)NCC(=O)N[C@@H](Cc1ccccc1)C(=O)N[C@@H](CCC(N)=O)C(=O)N[C@@H](Cc1ccccc1)C(N)=O` [eIF4G], the “kd with increasing salt concentration” value on m^7GDP-bound eIF4E (SPR, 25 °C, running buffer salt 225 to 1000 mM) is 0.046 to 0.27 s⁻¹. Besides, at m^7GDP-bound eIF4E (SPR, at most temperatures, particularly the higher ones), the “kinetic advantage (ka) of eIF4G peptide over both 4E-BP1 peptides” value is reported as ~ 2 fold.
On to Ac-KKRYSREQLLGL-NH2 [Linear sTIP-04], for which, on m^7GDP-bound eIF4E (setting [2]), the “fold decrease in Kd with increasing salt concentration” value worked out at 4 fold and the “fold decrease in kd with increasing salt concentration” value is reported as 48 fold. Besides, the kon on m^7GDP-bound eIF4E (pH 7.5, read-out: association rate ka) came to 2e+06 ± 100000 M⁻¹ s⁻¹. In addition, the koff at m^7GDP-bound eIF4E (pH 7.5, read-out: dissociation rate kd) came to 0.123 ± 0.014 s⁻¹.
